Source: ChEMBL document CHEMBL5055625, “Saturated Oxo Fatty Acids (SOFAs): A Previously Unrecognized Class of Endogenous Bioactive Lipids Exhibiting a Cell Growth Inhibitory Activity” (J Med Chem, 2021)
Calls of active or inactive are those of the source. No cut-off for these calls is given here.

Key:
A549 [1] = test: Antitumor activity against human A549 cells assessed as decrease in STAT3 mRNA expression measured at 50 microM by RT-PCR analysis; type: functional, cell-based
Summary of the method: (§1)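 A549 cells were treated with 50 μM compound alongside DMSO controls. mRNA levels were measured by quantitative real-time RT-PCR and expressed relative to the DMSO control.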

SF-268 = test: Growth inhibition of human SF-268 cells upto 75 microM measured after 72 hrs by MTT assay; type: functional, cell-based
Summary of the method: (§2)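 A549, Caco-2 and SF268 cells were grown in DMEM (4.5 g/L glucose) with 10% heat-inactivated FBS and pen-strep at 37 °C, 5% CO2. After 24 h, medium was replaced with compound at 10, 25, 35, 50 or 75 μM (final 0.5% DMSO; vehicle controls) for 72 h. MTT (0.25 mg/mL final) was added for 3 h, formazan was dissolved in DMSO, and A570 minus A690 was read. Triplicate wells per condition were normalized to DMSO control as 100%; IC50 was taken from dose-response curves over ≥3 experiments.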

A549 [2] = test: Growth inhibition of human A549 cells at 50 microM measured after 72 hrs by MTT assay; type: functional; settings: for inhibition of growth at 50 µM: read-out: GI; summary of the method: as §2
Caco-2 = test: Growth inhibition of human Caco-2 cells up to 75 uM measured after 72 hrs by MTT assay; type: functional, cell-based; summary of the method: as §2
HUVEC = test: Growth inhibition of HUVEC cells upto 75 microM measured after 72 hrs by MTT assay; type: cell-based; settings: human
A549 [3] = test: Growth inhibition of human A549 cells measured after 72 hrs by MTT assay; type: functional, cell-based; settings: A549, 72 h; summary of the method: as §2
A549 [4] = test: Antitumor activity against human A549 cells assessed as decrease in c-myc mRNA expression measured at 50 microM by RT-PCR analysis; type: functional, cell-based; summary of the method: as §1
A549 [5] = test: Down regulation of […] protein expression in human A549 cells measured at 50 uM by Western blot analysis; type: functional, cell-based
Summary of the method: (§3)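 A549 cells were treated with 50 μM compound or DMSO and lysed in RIPA buffer; lysates were spun at 17 000g for 15 min at 4 °C and protein was measured by Bradford assay. 35 μg of protein was run on SDS-PAGE and semidry-transferred to nitrocellulose, then blocked 1 h in 5% BSA/TBS-0.1% Tween-20. Blots were probed overnight at 4 °C with anti-phospho-STAT3 and anti-STAT3 (1:1000) plus β-actin (1:20 000) as loading control, followed by secondary antibodies for 1.30 h at r.t.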

[6] = biological target: Signal transducer and activator of transcription 3 (Homo sapiens) (UniProt P40763); test: Inhibition of phosphorylated STAT3 expression in human A549 cells measured at 50 uM by Western blot analysis; type: cell-based; summary of the method: as §3
Signal transducer and activator of transcription 3 (Homo sapiens), sequence (P40763 whole entry): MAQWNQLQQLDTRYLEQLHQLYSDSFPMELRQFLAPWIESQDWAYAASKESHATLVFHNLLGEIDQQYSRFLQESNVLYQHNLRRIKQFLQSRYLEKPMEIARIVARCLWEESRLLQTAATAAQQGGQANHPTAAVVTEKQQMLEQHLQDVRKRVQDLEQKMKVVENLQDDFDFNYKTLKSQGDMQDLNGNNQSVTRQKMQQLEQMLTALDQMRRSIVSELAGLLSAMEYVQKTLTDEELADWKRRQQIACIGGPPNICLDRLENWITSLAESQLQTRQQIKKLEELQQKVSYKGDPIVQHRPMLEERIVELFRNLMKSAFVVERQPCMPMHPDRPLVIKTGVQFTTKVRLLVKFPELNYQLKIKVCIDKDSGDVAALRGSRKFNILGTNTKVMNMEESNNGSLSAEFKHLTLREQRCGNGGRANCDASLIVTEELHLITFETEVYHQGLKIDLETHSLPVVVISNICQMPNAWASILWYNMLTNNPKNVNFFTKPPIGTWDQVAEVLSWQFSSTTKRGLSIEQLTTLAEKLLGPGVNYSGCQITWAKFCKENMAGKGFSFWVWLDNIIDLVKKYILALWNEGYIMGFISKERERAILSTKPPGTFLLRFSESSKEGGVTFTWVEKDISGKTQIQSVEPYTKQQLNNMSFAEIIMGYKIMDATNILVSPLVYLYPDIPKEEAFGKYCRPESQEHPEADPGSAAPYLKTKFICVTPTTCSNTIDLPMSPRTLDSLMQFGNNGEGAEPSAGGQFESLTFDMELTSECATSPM

| SMILES | IC50 (A549 [3]) [µM] | inhibition [6] | Activity (A549 [1]) | growth inhibition (GI) (SF-268) | inhibition of growth at 50 µM (A549 [2]) [%] | growth inhibition (GI) (Caco-2) | Activity (HUVEC) | Activity (A549 [4]) | Activity (A549 [5]) | growth inhibition (GI) (A549 [2]) |
| --- | --- | --- | --- | --- | --- | --- | --- | --- | --- | --- |
| CCCCCCCCCCCCCCCC(=O)O |  |  |  |  |  |  |  |  |  | inactive |
| CCCCCCCCCC(O)CCCCCCCC(=O)O (stereo not drawn) |  |  |  |  | > 50 |  |  |  |  |  |
| CCCCCCCCCCC[C@@H](O)CCCCCC(=O)O |  |  |  |  | > 50 |  | Non-Toxic |  |  |  |
| CCCCCCCCCCCCCCCCCC(=O)O |  |  |  |  |  |  |  |  |  | inactive |

More lines, main results first:

| IC50 (A549 [3]) [µM] | inhibition [6] | SMILES | Activity (A549 [1]) | growth inhibition (GI) (SF-268) | inhibition of growth at 50 µM (A549 [2]) [%] | growth inhibition (GI) (Caco-2) | Activity (HUVEC) | Activity (A549 [4]) | Activity (A549 [5]) | growth inhibition (GI) (A549 [2]) |
| --- | --- | --- | --- | --- | --- | --- | --- | --- | --- | --- |
| 26 | Active | CCCCCCCCCCCCC(=O)CCCCC(=O)O | Active | inactive | > 50 | inactive | Non-Toxic | Active | Active |  |
| 28 | Active | CCCCCCCCCCCC(=O)CCCCCC(=O)O | Active | inactive | > 50 | inactive |  | Active | Active |  |
| 49 |  | CCCCCCCCCCCCCC(=O)CCCC(=O)O |  |  | > 50 |  |  |  |  |  |
| 37 |  | CCCCCCCCCCC(=O)CCCCCCC(=O)O |  | inactive | > 50 | inactive |  |  |  |  |
